Experimental data as given in ChEMBL document CHEMBL1132198, “Hypoglycemic prodrugs of 4-(2,2-dimethyl-1-oxopropyl)benzoic acid” (J Med Chem, 1999).

Key:
[1] = AUC was measured from the graph plotted against blood plasma concentration and time at the dose of 150 uMol/kg,; assay type: ADME
[2] = AUC was measured from the graph plotted against blood plasma concentration and time at the dose of 300 uMol/kg,; assay type: ADME
Rattus norvegicus [3] = experiment: In vivo percentage efficacy, measured as ability to decrease blood glucose percentage after 11.25 days.; assay type: functional; design: concentration or dose not given beside the values
Outline: (§1)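 Rats (250-300 g) on high-fat purified diet, made diabetic by 40 mg/kg streptozotocin iv (tail vein) 3 days into diet. Selected by glucose criteria, including an oral glucose load (1.35 g/kg dextrose) after an 18 h fast. Dosed orally once daily at 70 µmol/kg in CMC for 11 days. Blood glucose taken 6 h post-dose (food removed). % efficacy: 100% = normalization to 60 mg/dL.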

Rattus norvegicus [4] = experiment: In vivo percentage efficacy, measured as ability to decrease blood glucose percentage after 8.25 days in rats; assay type: functional; design: concentration or dose not given beside the values; outline: as §1
Rattus norvegicus [5] = experiment: Ketone levels were determined in an acute in vivo study for inhibition of gluconeogenesis in normal male Sprague-Dawley rats; assay type: functional; design: concentration or dose not given beside the values
Outline: (§2)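 Normal male Sprague-Dawley rats (200-300 g) fasted 18 h; five per group given compound by oral gavage at 100 µmol/kg in carboxymethylcellulose vehicle or vehicle alone. At 3 h, cardiac-puncture blood under brief CO₂ anesthesia; serum β-hydroxybutyrate (ketones) and glucose expressed as % of control; Student's t-test.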

Rattus norvegicus [6] = experiment: Glucose levels were determined in an acute in vivo study for inhibition of gluconeogenesis in normal male Sprague-Dawley rats; assay type: functional; design: concentration or dose not given beside the values; outline: as §2
[7] = AUC was measured from the graph plotted against blood plasma concentration and time at the dose of 700 uMol/kg,; assay type: ADME
Rattus norvegicus [8] = experiment: In vivo percentage efficacy, measured as ability to decrease blood glucose percentage after 8.25 days; assay type: functional; design: concentration or dose not given beside the values; outline: as §1
Rattus norvegicus [9] = experiment: Testes weight (treated)/body weight(treated)]/[testes weight(control)/body weight(control)] x 100 at a dose of 700 umol/kg/day; assay type: functional
[10] = AUC was measured from the graph plotted against blood plasma concentration and time at the dose of 150 uMol/kg
Rattus norvegicus [11] = experiment: In vivo percentage efficacy was measured as ability to decrease blood glucose percentage after 11.25 days in rats; assay type: functional; outline: as §1
Rattus norvegicus [12] = experiment: Testes weight (treated)/body weight(treated)]/[testes weight(control)/body weight(control)] x 100 at a dose of 350 umol/kg/day; assay type: functional
[13] = AUC was measured from the graph plotted against blood plasma concentration and time at the dose of 300 uMol/kg; assay type: ADME, cell-free
Rattus norvegicus [14] = experiment: Testes weight (treated)/body weight(treated)]/[testes weight(control)/body weight(control)] x 100 at a dose of 700 uM/kg/day; assay type: functional

Row | Structure (SMILES) | AUC [2] [µg·h/mL] | Efficacy (Rattus norvegicus [3]) [%] | Efficacy (Rattus norvegicus [4]) [%] | Serum ketone level, % of control (Rattus norvegicus [5]) [%] | Control (Rattus norvegicus [6]) [%] | other results
1 | CC(C)(C)C(=O)c1ccc(C(=O)O/C(=N\OCC(=O)O)c2ccc(C(=O)C(C)(C)C)cc2)cc1 | 2030 | <102 | <90 | <19 | <63 | AUC [1]: 1000 µg·h/mL
2 | CC(C)O/N=C(\OC(=O)c1ccc(C(=O)C(C)(C)C)cc1)c1ccc(C(=O)C(C)(C)C)cc1 | 155 | <98 | <80 | <41 | 94 | AUC [1]: 94 µg·h/mL
3 | Cc1ccc(C2(C(C)(C)C)OCCO2)cc1 | – | <64 | – | <12 | <58 | AUC [7]: 3560 µg·h/mL; Efficacy (Rattus norvegicus [8]): <52%; Control (Rattus norvegicus [9]): <52%; AUC [10]: 1510 µg·h/mL
4 | CC(C)(C)C(=O)c1ccc(C(N)=O)cc1 | – | – | – | – | – | Control (Rattus norvegicus [9]): <48%
5 | CC(C)(C)[C@@H](O)c1ccc(C(=O)O)cc1 | – | – | <64 | <23 | <42 | Efficacy (Rattus norvegicus [11]): <63%; Control (Rattus norvegicus [12]): <59%
6 | CC(C)(C)C(O)c1ccc(C(=O)O)cc1 (centres undefined) | – | – | – | – | <50 | Control (Rattus norvegicus [12]): <74%
7 | CC(C)(C)C(=O)c1ccc(C(=O)O)cc1 | – | – | – | – | – | Control (Rattus norvegicus [9]): <47%
8 | CC(C)(C)C(=O)c1ccc(C(=O)N(CC(=O)O)C(=O)c2ccc(C(=O)C(C)(C)C)cc2)cc1 | 1080 | <47 | – | <6 | <56 | Efficacy (Rattus norvegicus [8]): <53%
9 | CC(C)(C)C(=O)c1ccc(C(=O)N(C(=O)c2ccc(C(=O)C(C)(C)C)cc2)C(=O)c2cccnc2)cc1 | – | <74 | – | <46 | 95 | AUC [13]: 64 µg·h/mL; Efficacy (Rattus norvegicus [8]): <73%; Control (Rattus norvegicus [12]): 95%
10 | CC1(C)COC(c2ccc(C(=O)O)cc2)(C(C)(C)C)OC1 | 263 | – | – | <18 | 105 | –
11 | CC(C)(C)[C@H](O)c1ccc(C(=O)O)cc1 | – | – | – | <80 | 94 | Control (Rattus norvegicus [12]): <62%
12 | C=CCOC(c1ccc(C(=O)O)cc1)C(C)(C)C (centres undefined) | – | – | – | <29 | 107 | AUC [13]: 941 µg·h/mL
13 | COCCO/N=C(\OC(=O)c1ccc(C(=O)C(C)(C)C)cc1)c1ccc(C(=O)C(C)(C)C)cc1 | 1850 | <108 | <109 | <19 | <49 | –
14 | COC(c1ccc(C(=O)O)cc1)C(C)(C)C (centres undefined) | 1020 | <59 | – | <17 | <81 | Efficacy (Rattus norvegicus [8]): <23%
15 | CC(C)(C)C1(c2ccc(C(=O)O)cc2)OCCCO1 | 1400 | <65 | – | <15 | 111 | Efficacy (Rattus norvegicus [8]): <41%
16 | C=CCO/N=C(\OC(=O)c1ccc(C(=O)C(C)(C)C)cc1)c1ccc(C(=O)C(C)(C)C)cc1 | 158 | <85 | <53 | <43 | 105 | –
17 | CO/N=C(\OC(=O)c1ccc([C@@H](O)C(C)(C)C)cc1)c1ccc([C@H](O)C(C)(C)C)cc1 (relative stereo) | 2370 | – | – | <17 | <61 | –

Continued, in another order:

Row | AUC [2] [µg·h/mL] | Structure (SMILES) | Efficacy (Rattus norvegicus [3]) [%] | Efficacy (Rattus norvegicus [4]) [%] | Serum ketone level, % of control (Rattus norvegicus [5]) [%] | Control (Rattus norvegicus [6]) [%] | other results
18 | 413 | CC(C)(C)C(=O)c1ccc(C2=N[C@@H](Cc3ccccc3)C(=O)O2)cc1 | – | – | <21 | <90 | –
19 | 565 | CC(C)(C)C(=O)c1ccc(C(=O)O/C(=N\OCCO)c2ccc(C(=O)C(C)(C)C)cc2)cc1 | <92 | <92 | <15 | 98 | AUC [1]: 122 µg·h/mL
20 | 886 | CC(C)(C)C(=O)c1ccc(C2=NCCO2)cc1 | – | – | <20 | <74 | –
21 | 964 | CC(C)(C)C(=O)c1ccc(C(=O)N[C@@H](Cc2ccccc2)C(=O)O)cc1 | – | – | <4 | – | AUC [7]: 2930 µg·h/mL
22 | 588 | CC(C)(C)C(=O)c1ccc(C(=O)NC(=O)c2ccc(F)cc2)cc1 | <54 | – | <13 | <65 | AUC [7]: 2570 µg·h/mL; Efficacy (Rattus norvegicus [8]): <57%; Control (Rattus norvegicus [9]): <63%
23 | 85 | CO/N=C(\OC(=O)c1ccc(C(=O)C(C)(C)C)cc1)c1ccc(C(=O)C(C)(C)C)cc1 | <59 | <64 | <30 | 98 | AUC [7]: 325 µg·h/mL; Control (Rattus norvegicus [14]): 96%
24 | 1630 | CC(C)(C)C(=O)c1ccc(C(=O)O/C(=N\OCCCC(=O)O)c2ccc(C(=O)C(C)(C)C)cc2)cc1 | – | – | <15 | <70 | –
25 | 55 | CC(C)(C)O/N=C(\OC(=O)c1ccc(C(=O)C(C)(C)C)cc1)c1ccc(C(=O)C(C)(C)C)cc1 | <98 | <80 | <50 | <70 | Control (Rattus norvegicus [14]): 102%
26 | 122 | CC(C)(C)C(=O)c1ccc(C(=O)NC(=O)c2ccc(C(=O)C(C)(C)C)cc2)cc1 | – | – | <21 | 92 | AUC [7]: 2670 µg·h/mL; Control (Rattus norvegicus [9]): 101%
